In ChEMBL document CHEMBL3632470, “Antimalarial and Antiproliferative Cassane Diterpenes of Caesalpinia sappan” (J Nat Prod, 2015):

Legend:
Plasmodium falciparum = test: Antimalarial activity against chloroquine-resistant Plasmodium falciparum K1 by microculture radioisotope technique; format: functional, organism-based
How it was run: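 Microculture radioisotope technique on P. falciparum K1 (multidrug-resistant strain), parasites kept in continuous culture. Three replications per experiment. IC50 reported as mean ± SD of triplicate experiments.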

KB = test: Cytotoxicity against human KB cells after 48 hrs by MTT assay; format: functional, cell-based
How it was run: (§1)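 Cells grown in DMEM with 10% FBS, seeded at 6 × 10^4 cells/mL per well. Compounds in DMSO added at five concentrations, each in triplicate. Incubated 48 h at 37 °C in 5% CO2, then MTT (4 mg/mL) for another 4 h. Cells lysed in DMSO, absorbance read at 570 nm. At least three independent experiments.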

HT-29 = test: Cytotoxicity against human HT-29 cells after 48 hrs by MTT assay; format: functional, cell-based; details: HT-29, 48 h; how it was run: as §1

SMILES | IC50 (Plasmodium falciparum) | IC50 (KB) | IC50 (HT-29)
COC(=O)[C@]1(C)CCC[C@@]2(CO)C1CC[C@H]1[C@@H](C)C3=CC(=O)O[C@]3(O)C[C@@H]12 (stereo not given in full) | 2.5 µM |  | 
CCO[C@@]12C[C@H]3[C@@H](CCC4[C@](C)(C(=O)OC)CCC[C@@]43C=O)[C@@H](C)C1=CC(=O)O2 (stereo not given in full) | 29.7 µM | 7.4 µM | 
CCO[C@@]12C[C@H]3[C@@H](CCC4C(C(=O)OC)(C(=O)OC)CCC[C@@]43C=O)[C@@H](C)C1=CC(=O)O2 (stereo not given in full) | 38.9 µM |  | 
CCO[C@@]12C[C@H]3[C@@H](CCC4[C@](C)(C(=O)OC)CCC[C@@]43C(=O)O)[C@@H](C)C1=CC(=O)O2 (stereo not given in full) | 41.2 µM |  | 
COc1cccc2c1C(=O)c1c(O)c3c(c(O)c1C2=O)C[C@@](O)(C(=O)CO)C[C@@H]3O[C@H]1C[C@H](N)[C@H](O)[C@H](C)O1 [DOXORUBICIN] |  | 1.4 µM | 0.68 µM
CCO[C@@]12C[C@H]3[C@@H](CC[C@H]4C5(C(=O)OC)CCCC34C(OC)OC5)[C@@H](C)C1=CC(=O)O2 (stereo not given in full) | 15.7 µM |  | 
CCO[C@@]12C[C@H]3[C@@H](CC[C@H]4C5(C(=O)OC)CCCC34[C@H](O)OC5)[C@@H](C)C1=CC(=O)O2 (stereo not given in full) | 7.4 µM |  | 
CCOC1OCC2(C(=O)OC)CCCC13[C@H]1C[C@@]4(OC)OC(=O)C=C4[C@H](C)[C@@H]1CC[C@@H]23 (stereo not given in full) | 19.2 µM |  | 
COC(=O)C12CCCC3(C(OC)OC1O)[C@H]1C[C@@]4(O)OC(=O)C=C4[C@H](C)[C@@H]1CC[C@@H]23 (stereo not given in full) | 0.52 µM |  | 
CCO[C@@]12C[C@H]3[C@@H](CC[C@H]4C5(C(=O)OC)CCCC34C(OC)O[C@@H]5OC)[C@@H](C)C1=CC(=O)O2 (stereo not given in full) | 28.4 µM |  | 
CCO[C@H]1OC(OC)C23CCCC1(C(=O)OC)[C@@H]2CC[C@H]1[C@@H](C)C2=CC(=O)O[C@]2(OCC)C[C@@H]13 (stereo not given in full) | 32.1 µM |  | 
COC(=O)C12CCCC3([C@H](O)OC1)[C@H]1C[C@@]4(O)OC(=O)C=C4[C@H](C)[C@@H]1CC[C@@H]23 (stereo not given in full) | 0.78 µM |  | 
CCO[C@@H]1OC(OC)C2(C(=O)OC)CCCC13[C@H]1C[C@@]4(OCC)OC(=O)C=C4[C@H](C)[C@@H]1CC[C@@H]23 (stereo not given in full) | 34.8 µM |  | 
